Results from ChEMBL document CHEMBL4152190, “Microwave-assisted one-pot synthesis of new phenanthrene fused-tetrahydrodibenzo-acridinones as potential cytotoxic and apoptosis inducing agents” (Eur J Med Chem, 2018).

What was measured:
HEK-293T = assay: Cytotoxicity against human HEK293T cells after 48 hrs by MTT assay; type: cell-based
How it was run: (§1)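 ATCC lines grown in DMEM or RPMI with 10% FBS and antibiotic-antimycotic, 37 °C, 5% CO2. Seeded at 3×10^4 cells/well, 24 h before dosing with vehicle (DMSO) controls. […] Cisplatin as reference.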

HeLa = assay: Cytotoxicity against human HeLa cells after 48 hrs by MTT assay; type: functional, cell-based; how it was run: as §1
PC-3 = assay: Cytotoxicity against human PC3 cells after 48 hrs by MTT assay; type: functional, cell-based; settings: PC-3, 48 h; how it was run: as §1
SK-OV-3 = assay: Cytotoxicity against human SKOV3 cells after 48 hrs by MTT assay; type: functional, cell-based; settings: SK-OV-3, 48 h; how it was run: as §1
HT-1080 = assay: Cytotoxicity against human HT1080 cells after 48 hrs by MTT assay; type: functional, cell-based; settings: HT-1080, 48 h; how it was run: as §1

| SMILES | IC50 (HEK-293T) | IC50 (HeLa) | IC50 (PC-3) | IC50 (SK-OV-3) | IC50 (HT-1080) |
| --- | --- | --- | --- | --- | --- |
| COc1cc2c3c(c4cc(OC)c(OC)cc4c2cc1OC)C(c1cc(OC)c(OC)c(OC)c1)C1=C(CC(C)(C)CC1=O)N3 (stereo not given) | 29.2 µM | 12.1 µM | 8.9 µM | 10.8 µM | 16.3 µM |
| COc1cc2c3c(c4cc(OC)c(OC)cc4c2cc1OC)C(c1ccc(C(C)C)cc1)C1=C(CC(C)(C)CC1=O)N3 (stereo not given) | 25.7 µM | > 50 µM | > 50 µM | 11.5 µM | 32.3 µM |
| COc1cc2c3c(c4cc(OC)c(OC)cc4c2cc1OC)C(c1ccc(C(C)C)cc1)C1=C(CCCC1=O)N3 (stereo not given) | 41.5 µM | 13.6 µM | 5.67 µM | 4.81 µM | 11.7 µM |
| COc1cc2c3c(c4cc(OC)c(OC)cc4c2cc1OC)C(c1ccc2c(c1)OCO2)C1=C(CC(C)(C)CC1=O)N3 (stereo not given) | 24.6 µM | 1.35 µM | 7.7 µM | 4.66 µM | 4.32 µM |
| COc1cc2c3c(c4cc(OC)c(OC)cc4c2cc1OC)C(c1cc(OC)c(O)c(OC)c1)C1=C(CC(C)(C)CC1=O)N3 (stereo not given) | > 50 µM | 9.42 µM | 6.84 µM | 6.5 µM | 7.64 µM |
| COc1cc2c3c(c4cc(OC)c(OC)cc4c2cc1OC)C(c1cccc2ccccc12)C1=C(CCCC1=O)N3 (stereo not given) | 14.4 µM | 6.87 µM | 5.31 µM | 2.67 µM | 3.83 µM |
| COc1cc2c3c(c4cc(OC)c(OC)cc4c2cc1OC)C(c1ccc(C)cc1)C1=C(CCCC1=O)N3 (stereo not given) | 38.9 µM | 4.79 µM | 7.17 µM | 1.62 µM | 5.63 µM |
| COc1cc2c3c(c4cc(OC)c(OC)cc4c2cc1OC)C(c1cccs1)C1=C(CCCC1=O)N3 (stereo not given) | 15.5 µM | 2.46 µM | 5.89 µM | 2.35 µM | 3.78 µM |
| COc1cc2c3c(c4cc(OC)c(OC)cc4c2cc1OC)C(c1ccc(Cl)cc1)C1=C(CC(C)(C)CC1=O)N3 (stereo not given) | > 50 µM | 38.8 µM | > 50 µM | 15.9 µM | 30.1 µM |
